Measurements: ChEMBL document CHEMBL1687708, “Efficacy of oritavancin in a murine model of Bacillus anthracis spore inhalation anthrax” (Antimicrob Agents Chemother, 2008)
Values after ≈ are worked out from the molar mass of the structure shown.

What was measured:
[1] = test system: Bacillus anthracis; assay: animal or person; settings: in Mus musculus, ip
[2] = test system: Bacillus anthracis; assay: Antimicrobial activity against Bacillus anthracis infected mouse spore inhalation anthrax model assessed as bacterial load per gram of lung tissue at 30 mg/kg, ip every 12 hrs for 14 days treated 48 hrs postinfection; assay type: functional; settings: route intraperitoneal
[3] = test system: Bacillus anthracis; assay: Antimicrobial activity against Bacillus anthracis infected mouse spore inhalation anthrax model assessed as bacterial load per gram of lung tissue at 30 mg/kg, ip every 12 hrs for 14 days treated 36 hrs postinfection; assay type: functional; settings: route intraperitoneal
[4] = test system: Bacillus cereus; assay: Antimicrobial activity against Bacillus cereus ATCC 4342 by broth microdilution method; assay type: functional
In short: (§1)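 B. cereus ATCC 4342 went through stepwise selection for 20 cycles in cation-adjusted Mueller-Hinton broth with doubling drug dilutions. Each cycle was seeded from the previous day's 0.5× MIC wells, in two independent rounds per drug. Selectants showing a fourfold or greater MIC rise were passaged 5 days without drug. Their MICs were then read alongside the parent strain. Oritavancin assays carried 0.002% polysorbate 80 throughout.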

[5] = test system: Bacillus anthracis; assay: animal or person; settings: in Mus musculus, ip; remark: listed apart in the source
[6] = test system: Bacillus cereus; assay: Ratio of MIC for Bacillus cereus ATCC 4342 selected after 20 daily cycles of drug selection followed by 5 days of nonselective growth to MIC for Bacillus cereus ATCC 4342; assay type: functional
In short: as §1

[7] = test system: Bacillus anthracis; assay: animal or person; settings: in Mus musculus, iv
[8] = test system: Bacillus cereus; assay: Antimicrobial activity against Bacillus cereus ATCC 4342 selected after 20 daily cycles of drug selection followed by 5 days of nonselective growth by broth microdilution method; assay type: functional; settings: ATCC 4342, 120 h
In short: as §1

[9] = test system: Bacillus anthracis; assay: Antimicrobial activity against Bacillus anthracis infected mouse spore inhalation anthrax model assessed as bacterial load per gram of lung tissue at 30 mg/kg, ip every 12 hrs for 14 days treated 24 hrs postinfection; assay type: functional; settings: route intraperitoneal
[10] = test system: Bacillus anthracis; assay: animal or person; settings: in Mus musculus, ip; remark: listed apart in the source
[11] = test system: Bacillus anthracis; assay: animal or person; settings: in Mus musculus, ip; remark: listed apart in the source

Compound | survival at 30 mg/kg [1] | log10cfu [2] | log10cfu [3] | MIC [4] | survival at 30 mg/kg [5] | Ratio [6] | survival at 30 mg/kg [7] | MIC [8] | log10cfu [9] | survival at 30 mg/kg [10] | survival at 30 mg/kg [11]
O=C(O)c1cn(C2CC2)c2cc(N3CCNCC3)c(F)cc2c1=O [CIPROFLOXACIN] | 70% | 3080 | 2880 | 0.12 µg/mL (≈ 0.362 µM) | 0% | 4 | 0% | 0.5 µg/mL (≈ 1.51 µM) | 1090 | 90% | 80%
CO[C@H]1/C=C/O[C@@]2(C)Oc3c(C)c(O)c4c(O)c(c(/C=N/N5CCN(C)CC5)c(O)c4c3C2=O)NC(=O)/C(C)=C\C=C\[C@H](C)[C@H](O)[C@@H](C)[C@@H](O)[C@@H](C)[C@H](OC(C)=O)[C@@H]1C [RIFAMPIN] |  |  |  | 0.03 µg/mL (≈ 0.0365 µM) |  | 8 |  | 0.25 µg/mL (≈ 0.304 µM) |  |  | 
